From PubChem
IMP-1 inhibitor = blocks Pseudomonas aeruginosa IMP-1 metallo-beta-lactamase; purified IMP-1, nitrocefin hydrolysis, epi-absorbance fluorescence; inhibition, % at 5.6 µM; hit rate 0.45% among 290,000;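 active = inhibition above the mean plus 3 SD of all compounds in the same screening run, cut at about 4.5% in these data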
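System: Purified IMP-1 | Read-out basis: Percent enzyme inhibition | Controls: IMP-1 with DMSO as 0%, enzyme-free DMSO as 100% | Replicates: One well per compound | Doses: 5.6 µM nominal single concentration | Detection: Epi-absorbance fluorescence, 480 nm excitation, 530 nm emission | Incubation: 25 °C, 15 min preincubation, 25 min reaction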
Calb FLC = affects C. albicans growth with fluconazole; AID 1979; growth inhibition, % (concentration not given with the values); hit rate 0.57% among 300,000; C. albicans CaCi-2 + fluconazole, Alamar Blue growth, 48 h;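 active = growth inhibition above about 58% in most replicates, limit read from the data, passing the limit was not always enough; inconclusive = exactly half the replicates above a set limit; inactive = most replicates below a set limit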;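 also: all wells also contain fluconazole at 8 µg/ml as a sub-toxic cotreatment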
PHOSPHO1 block = PHOSPHO1 (human) inhibition; Q8TCT1; hit rate 1.1% among 290,000; inhibition, % at 13.3 µM; recombinant PHOSPHO1, absorbance phosphatase assay; in the data active = inhibition above about 60%
VIM-2 inhibitor = blocks Pseudomonas aeruginosa VIM-2 metallo-beta-lactamase. purified VIM-2, nitrocefin hydrolysis, epi-absorbance fluorescence. inhibition, % at 5.6 µM. hit rate 0.89% among 290,000. AID 1527;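 active = inhibition above the mean of all tested compounds plus 3 SD, cutoff set per screening run, cut at about 7.5% in these data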;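 also: red hydrolysis product quenches plate fluorescence so inhibitors raise well fluorescence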
ASAP1 GAP inh = inhibitors of human ASAP1 ArfGAP activity; ASAP1-stimulated ARF1 GTP hydrolysis, GDP FP detection; hit rate 0.19% among 360,000; Q9ULH1; inhibition, % at 16.5 µM; AID 624377; in the data active = inhibition above about 25%
Target sequence (Q9ULH1 325-724 limits assumed): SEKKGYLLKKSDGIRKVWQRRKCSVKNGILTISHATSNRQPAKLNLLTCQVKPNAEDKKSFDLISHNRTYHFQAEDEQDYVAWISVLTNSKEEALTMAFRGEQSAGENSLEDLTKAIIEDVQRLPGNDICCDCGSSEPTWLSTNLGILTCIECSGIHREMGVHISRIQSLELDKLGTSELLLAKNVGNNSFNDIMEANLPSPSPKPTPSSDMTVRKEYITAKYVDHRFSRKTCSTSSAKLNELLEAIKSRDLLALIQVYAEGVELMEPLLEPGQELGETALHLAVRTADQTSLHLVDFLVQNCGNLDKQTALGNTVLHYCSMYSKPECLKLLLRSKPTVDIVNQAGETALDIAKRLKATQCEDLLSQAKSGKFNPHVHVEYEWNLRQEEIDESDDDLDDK
ARFGAP1 inhibitor = inhibits rat ARF GTPase activating protein 1; Q62848; Arfgap1-stimulated ARF1 GTP hydrolysis, GDP FP detection; inhibition, % at 16.5 µM; hit rate 0.26% among 360,000;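 active = inhibition above a per-plate limit, mean inhibition of low control wells plus 3 SD, cut at about 25% in these data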
Target sequence (Q62848 1-136 limits assumed): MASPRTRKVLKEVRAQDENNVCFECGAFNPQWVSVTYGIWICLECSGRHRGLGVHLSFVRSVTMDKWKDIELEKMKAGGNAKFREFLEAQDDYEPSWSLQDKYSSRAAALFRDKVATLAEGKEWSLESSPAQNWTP
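Material: rat Arfgap1 GAP domain (His6, aa 1-136), purified enzyme. Also added: human ARF1(Δ1-17)-GTP substrate. Compound dosing: 16.5 µM single point, 1.26% DMSO. Timing: enzyme reaction 120 min at 25 °C after 20 min preincubation. Signal: GDP detection by fluorescence polarization. Read-out basis: percent inhibition of GAP-stimulated GDP formation, scaled between DMSO and no-Arfgap1 medians.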
A number is an active result; - = inactive; ? = inconclusive; . = no result given. Most compounds without a hit are left out; they make up all but 2.6% or so of the library.

SMILES	IMP-1 inhibitor	Calb FLC	PHOSPHO1 block	VIM-2 inhibitor	ASAP1 GAP inh	ARFGAP1 inhibitor
O=C(O)c1ccccc1C(=O)Nc1n[nH]c(=S)s1	-	?	98.8	-	-	-
Cc1ccccc1NS(=O)(=O)c1ccc2[nH]cc(C(=O)N(C)Cc3ccco3)c(=O)c2c1	4.5	-	-	-	.	.
COc1cc(CCNC(=O)c2ccccc2NC(=O)C2=C(C)OCCS2)cc(OC)c1OC	-	-	64	-	-	-
CCn1c2ccc(C)cc2c2nnc(SCCN3CCOCC3)nc21	-	-	-	11	-	-
O=c1c2ccccc2c2ccccc2c(=O)n1CC1CCCO1 (stereo unspecified)	-	-	-	-	-	-
CN(C)CCCNC1CS(=O)(=O)CC1O (stereo unspecified)	-	-	-	-	-	-
COC(=O)[C@]12C[C@H](CC(=O)N3CCOCC3)C(=O)N(Cc3ccccc3)C1=C[C@H](C1CCCC1)O[C@@H]2C	.	.	.	.	-	-
Cc1c(CC(=O)NCCCO)c(=O)oc2cc3c(cc12)CCC(C)(C)O3	-	-	-	-	-	-
CC(C)(C)S(=O)N1C[C@@H]2CC(=O)C(CCO)=C2[C@H]1CCO (stereo partly specified)	.	.	.	.	-	-
O=C1c2ccccc2C(=O)c2c1cccc2N1CCCC1	-	80.3	-	-	-	-
CC1(C(=O)Nc2cccc3cccnc23)CCN1Cc1cccc2c1OCO2 (stereo unspecified)	.	.	.	.	-	-
CCOc1ccccc1NC(=O)C1CCCCN1S(=O)(=O)c1ccccc1 (stereo unspecified)	.	.	.	.	-	-
Cc1ccc(NC(=S)NNC(=O)CCn2cc(C)cn2)cc1	-	-	69	-	-	-
C#CC1c2ccccc2CCN1CC=C (stereo unspecified)	.	.	.	.	-	-
C(=C\c1ccccc1)/CN1CCN(C(c2cc3ccccc3o2)c2nnnn2C2CCCCC2)CC1 (stereo unspecified)	.	.	.	.	-	-
OCCN1CCN(C(=S)NC2CCCC2)CC1	-	88	-	-	-	-
CC1=CC(O)(c2ccccn2)P(=O)(c2ccccc2)C=C1C (stereo unspecified)	.	.	.	.	-	-
CCN(CC)c1ccc(N=Cc2ccc([N+](=O)[O-])o2)cc1	-	91	-	-	-	-
CN(C)C(=O)CSc1cccc2cccnc12	-	-	71	-	-	-
CCC(=O)N[C@H]1CC[C@@H](CCn2cc(C3CC3)nn2)O[C@@H]1CO	.	.	.	.	-	-
O=C1NC(=S)SC1=C1CCCCCC1	-	-	84	-	-	-
Cc1cnc(NC(=O)c2ccc(-c3nc4ccccc4s3)o2)s1	-	-	105	-	-	-
S=c1[nH]cc(-c2ccccc2)n1-c1ccccc1Cl	-	-	-	-	-	-
Cc1nc2ccc([N+](=O)[O-])cc2[nH]1	-	-	-	-	-	-
O=C(O)CC/C(=C\c1cccc(NC(=O)c2ccccc2Cl)c1)c1nc2ccccc2s1	-	-	-	-	-	-
SMILES	IMP-1 inhibitor	Calb FLC	PHOSPHO1 block	VIM-2 inhibitor	ASAP1 GAP inh	ARFGAP1 inhibitor
O=C(COC(=O)c1c2c(nc3ccccc13)/C(=C\c1cccs1)CCC2)Nc1ccccc1	-	-	-	-	-	-
CC(C)c1[nH]nc2c1C(c1ccccc1)NC2=O (stereo unspecified)	.	.	.	.	-	-
O=[N+]([O-])c1ccc(Nc2ccccc2)c2nonc12	-	89.1	-	-	-	-
O=C1CC(c2ccccc2)CC(=NCCO)/C1=C(\O)CCCN1C(=O)c2ccccc2C1=O (stereo unspecified)	-	64	-	-	-	-
c1nc(N2CCOCC2)c2sc3nc(N4CCOCC4)c4c(c3c2n1)CCCC4	-	.	.	-	.	.
CCOC(=O)C1=C(CSc2nc(-c3ccccc3)ccc2C#N)OC(N)=C(C#N)C1c1cccnc1 (stereo unspecified)	-	-	80	-	-	-
N#Cc1ccc(-c2nc3c4ccccc4ccn3c2Cc2cccc(Cl)c2)cc1	.	.	.	.	-	-
CCCCNC(=O)C1(C)CCCCN1C(=O)c1cc(-c2ccccc2)cs1 (stereo unspecified)	.	.	.	.	-	-
COc1ccc(C(=O)NNC(=O)OC(C)(C)C)cc1	-	-	-	-	-	-
Cc1ccc(NC(=O)CNC(=O)c2ccc(Oc3ccccc3)cc2)nc1	.	88.8	.	.	-	-
COc1ccc(NC(=O)/C(C#N)=C\c2ccc(N3CCOCC3)o2)cc1	-	103	-	-	-	-
Cc1cc(C)c2c(c1)[C@@H]1C=CC[C@@H]1[C@H](c1ccc(S(=O)(=O)N3CCOCC3)cc1)N2	8.1	.	-	-	-	-
O=C(NC1CCCCC1)C(c1ccc(O)c(O)c1)N(C(=O)Cn1nnc2ccccc21)c1cccc(O)c1 (stereo unspecified)	11	-	-	-	-	-
Cc1cnc(CNC(=O)c2csc([C@@H]3O[C@H](CO)[C@H](O)[C@H](O)[C@H]3O)n2)cn1	.	.	.	.	-	-
CCOc1cc2c(c3c1C(c1ccccc1)N(S(=O)(=O)c1ccc(C)cc1)C3)C(=O)C=CC2=O (stereo unspecified)	.	.	.	.	-	-
CCOC(=O)N1CCN(C(=O)Nc2sc3nc4n(c(=O)c3c2C)CCC(C)CC4)CC1 (stereo unspecified)	-	-	74	-	-	-
C=CCn1c(-c2ccccc2)c[nH]c1=S	-	-	79	-	-	-
Cc1cc(C(=O)N2CCC2(C)C(=O)NS(=O)(=O)c2cccc(Cl)c2)nn1C (stereo unspecified)	.	.	.	.	-	-
CCN1CCCC1CN(Cc1cc2ccc(C)cc2[nH]c1=O)C(=S)Nc1ccc(OC)cc1 (stereo unspecified)	-	-	-	-	-	-
O=C(NC1CCSC1=O)c1ccc(Cl)cc1 (stereo unspecified)	-	-	-	-	.	.
CC(Sc1nc2ccccc2o1)C(=O)O (stereo unspecified)	-	-	76.1	-	-	-
Cc1ccc(NC(=S)NNC(=O)Cn2nc([N+](=O)[O-])cc2C)cc1	-	-	96	-	.	.
CCn1c2ccccc2c2nnc(SCCN3CCOCC3)nc21	-	-	-	-	-	-
O=C(CSCC(=O)Nc1ccccc1)N/N=C/c1c(O)ccc2ccccc12	-	113	-	-	-	-
Nc1nonc1-n1nnc(C(=O)N/N=C/c2cc(Br)ccc2O)c1CNc1ccccc1	-	88	-	-	-	-
O=C(CSc1nnnn1C1CCCC1)Nc1ccc(F)cc1	-	-	62.3	-	-	-
O=C(O)C/C(=C\c1ccc2c(c1)OCO2)c1nc2ccccc2s1	-	-	-	8.0	-	-
CC(=O)C1=C(C)N(CC(C)C)C(=S)NC1c1cccc(Cl)c1 (stereo unspecified)	.	.	.	.	-	-
